For 11 compounds, Activity, CD and inhibition results are on record in ChEMBL document CHEMBL4270657, “Efficient synthesis of new phenanthridine Wnt/β-catenin signaling pathway agonists” (Eur J Med Chem, 2018).

For assay [1], the system named is HEK293. The assay is described as follows: Activation of Wnt/beta-catenin signaling pathway (unknown origin) expressed in HEK293 cells harboring pEGFP-C1/TOP Flash/LacZ at 5 to 20 uM in Wnt3a conditioned medium after 6 hrs by luciferase reporter gene assay. It counts as cell-based. As to conditions: Homo sapiens. In outline: (§1)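 HEK293T cells in DMEM with 10% heat-inactivated FBS, 37°C, 5% CO2. Cells in 24-well plates were transfected with 250 ng plasmid per well (20 ng TOPFlash, 25 ng EGFP-C1, LacZ filler). 18 h later they were treated in Wnt3a CM or control CM for 6 h. Lysate GFP fluorescence was read first, then luciferase luminescence.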

Assay [2] concerns HEK293. Kind of assay: Activation of Wnt/beta-catenin signaling pathway (unknown origin) expressed in HEK293 cells harboring pEGFP-C1/TOP Flash/LacZ in Wnt3a conditioned medium after 6 hrs by luciferase reporter gene assay. It counts as cell-based. Particulars: Homo sapiens. In outline:
as §1
In general terms: Reporter assays use an easily measured gene product as a stand-in for the process of interest.

Assay [3] addresses Axin-1 (Mus musculus) (UniProt O35625). Kind of assay: Inhibition of HLY179 binding to mouse His6-tagged AXIN DAX domain expressed in Escherichia coli at 80 uM after 1 to 2 hrs by Western blot analysis. Background: A western blot detects proteins with antibodies after separation by electrophoresis.
Assay [4] relates to HEK293. Kind of assay: Activation of Wnt/beta-catenin signaling pathway (unknown origin) expressed in HEK293 cells harboring pEGFP-C1/TOP Flash/LacZ in Wnt3a conditioned medium assessed as increase in DKK1 gene expression at 0.5 to 5 uM after 6 hrs by luciferase reporter gene assay. Format: cell-based. Particulars: Homo sapiens. The procedure, abridged: (§2)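 HEK293T cells were treated with compound plus control or Wnt3a CM for 6 h. Total RNA was extracted with TRIzol and reverse-transcribed with oligo(dT) priming. Transcripts were quantified by PCR with target primers (DKK1 given) and GAPDH primers as reference.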

Assay [5] relates to HEK293. Kind of assay: Activation of Wnt/beta-catenin signaling pathway (unknown origin) expressed in HEK293 cells harboring pEGFP-C1/TOP Flash/LacZ in Wnt3a conditioned medium assessed as increase in AXIN2 gene expression at 0.5 to 5 uM after 6 hrs by luciferase reporter gene assay. It counts as cell-based. As to conditions: Homo sapiens. The procedure, abridged:
as §2

Each structure is given as a SMILES string. Active and inactive are the calls of the source. The rule behind the calls is not given here.

Axin-1 (Mus musculus), sequence (O35625 whole entry, the tested form may be a part): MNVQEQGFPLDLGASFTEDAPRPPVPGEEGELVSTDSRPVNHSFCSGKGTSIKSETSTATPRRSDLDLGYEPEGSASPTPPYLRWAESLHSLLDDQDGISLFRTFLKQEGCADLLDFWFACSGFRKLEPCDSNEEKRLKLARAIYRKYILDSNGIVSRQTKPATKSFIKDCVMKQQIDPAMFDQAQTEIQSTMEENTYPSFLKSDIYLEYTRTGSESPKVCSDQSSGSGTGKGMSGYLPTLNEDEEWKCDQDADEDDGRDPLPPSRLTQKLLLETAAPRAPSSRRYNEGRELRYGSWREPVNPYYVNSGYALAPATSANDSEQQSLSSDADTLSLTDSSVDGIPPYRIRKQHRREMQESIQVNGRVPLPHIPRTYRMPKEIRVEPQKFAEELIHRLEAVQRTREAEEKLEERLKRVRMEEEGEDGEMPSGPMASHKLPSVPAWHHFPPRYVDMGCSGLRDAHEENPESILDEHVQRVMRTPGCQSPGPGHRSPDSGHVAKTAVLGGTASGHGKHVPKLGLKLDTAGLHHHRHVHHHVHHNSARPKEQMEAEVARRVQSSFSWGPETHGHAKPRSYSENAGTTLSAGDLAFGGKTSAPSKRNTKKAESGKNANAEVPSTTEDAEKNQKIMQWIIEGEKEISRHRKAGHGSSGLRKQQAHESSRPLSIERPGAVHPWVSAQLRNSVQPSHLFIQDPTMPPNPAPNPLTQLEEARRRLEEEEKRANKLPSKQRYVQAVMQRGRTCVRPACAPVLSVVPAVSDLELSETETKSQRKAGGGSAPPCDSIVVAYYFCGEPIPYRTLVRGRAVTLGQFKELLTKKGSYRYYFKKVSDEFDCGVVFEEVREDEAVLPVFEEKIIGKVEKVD

Turning to `CCN1Cc2cc(OC)c(OC)cc2-c2cccc(C)c21`, the outcome in assay [1] was Active. In assay [2], this compound returned a CD of 5 µM.

As to `CCN1Cc2cc(OC)ccc2-c2cccc(C)c21`, the inhibition entry in assay [3] is “Active”. Moreover, the outcome in assay [1] was Active.

For the compound `c1ccc(OCc2cccnc2)cc1`, in assay [1], the result was Active.

For `CCN1Cc2cc(OCc3cc(C)nn3C)c(OCc3cc(C)nn3C)cc2-c2cccc(C)c21`, in assay [3], the inhibition entry is “Active”. The compound also gave a CD in assay [2] of 0.15 µM. Besides, the outcome in assay [4] and in assay [5] was Active.

In the case of `CCN1Cc2cc(OCc3cc(C)n(C)n3)ccc2-c2cccc(C)c21`, the inhibition result in assay [3] is “Active”. The same compound came in with a CD in assay [2] of 3 µM. Besides, the outcome in assay [4] and in assay [5] was Active.

Consider `CCN1Cc2cc(OCc3cccnc3)ccc2-c2cccc(C)c21`, for which the CD in assay [2] is 1.5 µM.

For the compound `CCN1Cc2cc(OCc3cccnc3)c(OCc3cccnc3)cc2-c2cccc(C)c21`, the inhibition entry in assay [3] was “Active”. The same compound showed a CD in assay [2] of 5 µM.

Consider `Cc1cc(COc2ccccc2)n(C)n1`, for which the outcome in assay [1] was Active.

As for `CCN1Cc2cc(OCc3cc(C)nn3C)ccc2-c2cccc(C)c21`, the inhibition result in assay [3] is “Active”. The CD in assay [2] came out at 0.5 µM.

Take `Cc1cc(COc2ccccc2)nn1C`: the result in assay [1] was Active.

For the compound `COc1ccc2c(c1)CN(C)c1c(C)cccc1-2`, the inhibition entry in assay [3] was “Active”.
